{"source": "ChEMBL document CHEMBL1125445", "about": "“Bis(maltolato)oxovanadium(IV) is a potent insulin mimic” (J Med Chem, 1992)", "format_in_all_cases": "functional, organism-based", "key": {"Rattus norvegicus [1]": {"organism": "Rattus norvegicus", "assay": "Decrease in plasma triglyceride (mM) of Male Wistar ratsrecieved an equivalent volume of isotonic saline (C control group)", "summary_of_the_method": "(§1)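 Wistar males, with STZ diabetes from 60 mg/kg i.v. in saline or saline-injected controls. Treated groups got the compound ad libitum in drinking water (1.58 mM) and untreated groups got tap water. Plasma was taken after 4 weeks by centrifuging blood at 20000g for 10 min at 4 °C and kept at -70 °C until assay. Reported as mean ± SEM, with ANOVA then Newman-Keuls.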"}, "Rattus norvegicus [2]": {"organism": "Rattus norvegicus", "assay": "Decrease in plasma triglyceride (mM) of male Wistar rats control treated (CT) group (number of rats = 11) which received compound dissolved in tap water", "summary_of_the_method": "as §1"}, "Rattus norvegicus [3]": {"tested_on": "Rattus norvegicus", "assay": "Decrease in plasma triglyceride (mM)in male Wistar rats diabetic (D) group (number of rats = 11) where the diabetic state was induced by intravenous administration of streptozocin (STZ) at 60 mg/kg", "set-up": "dose 60 mg/kg", "summary_of_the_method": "as §1"}, "Rattus norvegicus [4]": {"organism": "Rattus norvegicus", "assay": "Decrease in weight of Male Wistar ratsrecieved an equivalent volume of isotonic saline (C control group)", "summary_of_the_method": "(§2)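 Male Wistar rats housed 2–3 per cage on a 12 h light/dark cycle with free food and water. Diabetes was induced by i.v. streptozocin, 60 mg/kg in 0.9% NaCl, and controls got saline. Treated groups drank the compound at 1.58 mM in tap water. Body weight was recorded daily and reported at week 4 as mean ± SEM, with ANOVA/Newman-Keuls.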"}, "Rattus norvegicus [5]": {"organism": "Rattus norvegicus", "assay": "Decrease in weight of male Wistar rats control treated (CT) group (number of rats = 11) which received compound dissolved in tap water", "summary_of_the_method": "as §2"}, "Rattus norvegicus [6]": {"tested_on": "Rattus norvegicus", "assay": "Decrease in weight(g)in male Wistar rats diabetic (D) group (number of rats = 11) where the diabetic state was induced by intravenous administration of streptozocin (STZ) at 60 mg/kg", "set-up": "dose 60 mg/kg", "summary_of_the_method": "as §2"}, "Rattus norvegicus [7]": {"organism": "Rattus norvegicus", "assay": "Decrease weight(g) in male Wistar rats diabetic treated (DT) group (number of rats = 12) which received compound dissolved in tap water", "summary_of_the_method": "as §2"}, "Rattus norvegicus [8]": {"tested_on": "Rattus norvegicus", "assay": "Decrease in plasma glucose (mM)in male Wistar rats diabetic (D) group (number of rats = 11) where the diabetic state was induced by intravenous administration of streptozocin (STZ) at 60 mg/kg", "set-up": "dose 60 mg/kg", "summary_of_the_method": "as §1"}, "Rattus norvegicus [9]": {"organism": "Rattus norvegicus", "assay": "Decrease in plasma insulin (microUnits/mL) of Male Wistar ratsrecieved an equivalent volume of isotonic saline (C control group)", "summary_of_the_method": "as §1"}, "Rattus norvegicus [10]": {"organism": "Rattus norvegicus", "assay": "Decrease in fluid (mL/rat/day)-intake in male Wistar rats diabetic treated (DT) group (number of rats = 12) which received compound dissolved in tap water", "summary_of_the_method": "(§3)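 Male Wistar rats; diabetes induced by a single tail-vein injection of streptozocin, 60 mg/kg in 0.9% NaCl, and non-diabetic rats got saline. Treated groups drank the compound in tap water (1.58 mM), and untreated groups drank tap water. Food and fluid intake per 24 h per cage was divided by rats per cage. Values at week 4, mean ± SEM, ANOVA/Newman-Keuls.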"}, "Rattus norvegicus [11]": {"tested_on": "Rattus norvegicus", "assay": "Decrease in fluid (mL/rat/day)-intake-in male Wistar rats diabetic (D) group (number of rats = 11) where the diabetic state was induced by intravenous administration of streptozocin (STZ) at 60 mg/kg", "set-up": "dose 60 mg/kg", "summary_of_the_method": "as §3"}, "Rattus norvegicus [12]": {"organism": "Rattus norvegicus", "assay": "Decrease in fluid intake of Male Wistar ratsrecieved an equivalent volume of isotonic saline (C control group)", "summary_of_the_method": "as §3"}, "Rattus norvegicus [13]": {"organism": "Rattus norvegicus", "assay": "Decrease in fluid intake of male Wistar rats control treated (CT) group (number of rats = 11) which received compound dissolved in tap water", "summary_of_the_method": "as §3"}, "Rattus norvegicus [14]": {"organism": "Rattus norvegicus", "assay": "Decrease food (g/rat/day) intake in male Wistar rats diabetic treated (DT) group (number of rats = 12) which received compound dissolved in tap water", "summary_of_the_method": "as §3"}, "Rattus norvegicus [15]": {"organism": "Rattus norvegicus", "assay": "Decrease in food intake of male Wistar rats control treated (CT) group (number of rats = 11) which received compound dissolved in tap water", "summary_of_the_method": "as §3"}, "Rattus norvegicus [16]": {"organism": "Rattus norvegicus", "assay": "Decrease in food intake of Male Wistar ratsrecieved an equivalent volume of isotonic saline (C control group)", "summary_of_the_method": "as §3"}, "Rattus norvegicus [17]": {"organism": "Rattus norvegicus", "assay": "Decrease in plasma cholesterol (mM) in male Wistar rats diabetic treated (DT) group (number of rats = 12) which received compound dissolved in tap water", "summary_of_the_method": "as §1"}, "Rattus norvegicus [18]": {"organism": "Rattus norvegicus", "assay": "Decrease in plasma cholesterol (mM) of Male Wistar ratsrecieved an equivalent volume of isotonic saline (C control group)", "summary_of_the_method": "as §1"}, "Rattus norvegicus [19]": {"organism": "Rattus norvegicus", "assay": "Decrease in plasma cholesterol (mM) of male Wistar rats control treated (CT) group (number of rats = 11) which received compound dissolved in tap water", "summary_of_the_method": "as §1"}, "Rattus norvegicus [20]": {"tested_on": "Rattus norvegicus", "assay": "Decrease in plasma cholesterol (mM)in male Wistar rats diabetic (D) group (number of rats = 11) where the diabetic state was induced by intravenous administration of streptozocin (STZ) at 60 mg/kg", "set-up": "dose 60 mg/kg", "summary_of_the_method": "as §1"}, "Rattus norvegicus [21]": {"organism": "Rattus norvegicus", "assay": "Decrease in plasma glucose (mM) in male Wistar rats diabetic treated (DT) group (number of rats = 12) which received compound dissolved in tap water", "summary_of_the_method": "as §1"}, "Rattus norvegicus [22]": {"organism": "Rattus norvegicus", "assay": "Decrease in plasma glucose (mM) of Male Wistar ratsrecieved an equivalent volume of isotonic saline (C control group)", "summary_of_the_method": "as §1"}, "Rattus norvegicus [23]": {"organism": "Rattus norvegicus", "assay": "Decrease in plasma glucose (mM) of male Wistar rats control treated (CT) group (number of rats = 11) which received compound dissolved in tap water", "summary_of_the_method": "as §1"}, "Rattus norvegicus [24]": {"organism": "Rattus norvegicus", "assay": "Decrease in plasma insulin (microUnits/mL) of male Wistar rats control treated (CT) group (number of rats = 11) which received compound dissolved in tap water", "summary_of_the_method": "as §1"}, "Rattus norvegicus [25]": {"tested_on": "Rattus norvegicus", "assay": "Decrease in plasma insulin (microUnits/mL) in male Wistar rats diabetic (D) group (number of rats = 11) where the diabetic state was induced by intravenous administration of streptozocin (STZ) at 60 mg/kg", "set-up": "dose 60 mg/kg", "summary_of_the_method": "as §1"}, "Rattus norvegicus [26]": {"organism": "Rattus norvegicus", "assay": "Decrease in plasma insulin (microUnits/mL) in male Wistar rats diabetic treated (DT) group (number of rats = 12) which received compound dissolved in tap water", "summary_of_the_method": "as §1"}, "Rattus norvegicus [27]": {"organism": "Rattus norvegicus", "assay": "Decrease in plasma triglyceride (mM) in male Wistar rats diabetic treated (DT) group (number of rats = 12) which received compound dissolved in tap water", "summary_of_the_method": "as §1"}, "Rattus norvegicus [28]": {"tested_on": "Rattus norvegicus", "assay": "Decrease in food (g/rat/day)in take in male Wistar rats diabetic (D) group (number of rats = 11) where the diabetic state was induced by intravenous administration of streptozocin (STZ) at 60 mg/kg", "set-up": "dose 60 mg/kg", "summary_of_the_method": "as §3"}}, "data": [{"substance": "BIS(MALTOLATO)OXOVANADIUM(IV)", "values": [{"measurement": "Plasma triglyceride", "setting": "Rattus norvegicus [1]", "value": 1.8, "unit": "mM"}, {"measurement": "Plasma triglyceride", "setting": "Rattus norvegicus [2]", "value": 2.1, "unit": "mM"}, {"measurement": "Plasma triglyceride", "setting": "Rattus norvegicus [3]", "value": 2.7, "unit": "mM"}, {"measurement": "WEIGHT", "setting": "Rattus norvegicus [4]", "value": 404, "unit": "g"}, {"measurement": "WEIGHT", "setting": "Rattus norvegicus [5]", "value": 391, "unit": "g"}, {"measurement": "WEIGHT", "setting": "Rattus norvegicus [6]", "value": 349, "unit": "g"}, {"measurement": "WEIGHT", "setting": "Rattus norvegicus [7]", "value": 311, "unit": "g"}, {"measurement": "Plasma glucose", "setting": "Rattus norvegicus [8]", "value": 13.9, "unit": "mM"}, {"measurement": "Plasma insulin", "setting": "Rattus norvegicus [9]", "value": 35.6, "unit": "uUnits ml-1"}, {"measurement": "Fluid (ml rat-1 day-1)", "setting": "Rattus norvegicus [10]", "value": 52}, {"measurement": "Fluid (ml rat-1 day-1)", "setting": "Rattus norvegicus [11]", "value": 264}, {"measurement": "Fluid (ml rat-1 day-1)", "setting": "Rattus norvegicus [12]", "value": 59}, {"measurement": "Fluid (ml rat-1 day-1)", "setting": "Rattus norvegicus [13]", "value": 43}, {"measurement": "Food (g rat-1 day-1)", "setting": "Rattus norvegicus [14]", "value": 37.9}, {"measurement": "Food (g rat-1 day-1)", "setting": "Rattus norvegicus [15]", "value": 28.8}, {"measurement": "Food (g rat-1 day-1)", "setting": "Rattus norvegicus [16]", "value": 28.3}, {"measurement": "Plasma cholesterol", "setting": "Rattus norvegicus [17]", "value": 1.6, "unit": "mM"}, {"measurement": "Plasma cholesterol", "setting": "Rattus norvegicus [18]", "value": 1.4, "unit": "mM"}, {"measurement": "Plasma cholesterol", "setting": "Rattus norvegicus [19]", "value": 1.7, "unit": "mM"}, {"measurement": "Plasma cholesterol", "setting": "Rattus norvegicus [20]", "value": 2.4, "unit": "mM"}, {"measurement": "Plasma glucose", "setting": "Rattus norvegicus [21]", "value": 7, "unit": "mM"}, {"measurement": "Plasma glucose", "setting": "Rattus norvegicus [22]", "value": 4, "unit": "mM"}, {"measurement": "Plasma glucose", "setting": "Rattus norvegicus [23]", "value": 4.1, "unit": "mM"}, {"measurement": "Plasma insulin", "setting": "Rattus norvegicus [24]", "value": 21.6, "unit": "uUnits ml-1"}, {"measurement": "Plasma insulin", "setting": "Rattus norvegicus [25]", "value": 22, "unit": "uUnits ml-1"}, {"measurement": "Plasma insulin", "setting": "Rattus norvegicus [26]", "value": 21.9, "unit": "uUnits ml-1"}, {"measurement": "Plasma triglyceride", "setting": "Rattus norvegicus [27]", "value": 1.9, "unit": "mM"}, {"measurement": "Food (g rat-1 day-1)", "setting": "Rattus norvegicus [28]", "value": 63.5}]}]}
